Reference: ChEMBL document CHEMBL5365542, “Difluoromethyl-1,3,4-oxadiazoles Are Selective, Mechanism-Based, and Essentially Irreversible Inhibitors of Histone Deacetylase 6” (J Med Chem, 2023)
Activity calls are given as the source filed them. No cut-off for these calls is given here.

What was measured:
[1] = target: T1, Protein deacetylase HDAC6 (Homo sapiens) (UniProt Q9UBN7); assay: (§1) Irreversible inhibition of N-terminal GST tagged human recombinant HDAC6 (1 to 1215 residues) expressed in Sf9 insect cells using Z-Lys(Ac)-AMC as fluorogenic substrate at 2.5 uM preincubated for 1 hr followed by 100-fold dilution and substrate addition measured every 0.5 mins for 60 mins by microplate reader analysis
T1 sequence (whole entry): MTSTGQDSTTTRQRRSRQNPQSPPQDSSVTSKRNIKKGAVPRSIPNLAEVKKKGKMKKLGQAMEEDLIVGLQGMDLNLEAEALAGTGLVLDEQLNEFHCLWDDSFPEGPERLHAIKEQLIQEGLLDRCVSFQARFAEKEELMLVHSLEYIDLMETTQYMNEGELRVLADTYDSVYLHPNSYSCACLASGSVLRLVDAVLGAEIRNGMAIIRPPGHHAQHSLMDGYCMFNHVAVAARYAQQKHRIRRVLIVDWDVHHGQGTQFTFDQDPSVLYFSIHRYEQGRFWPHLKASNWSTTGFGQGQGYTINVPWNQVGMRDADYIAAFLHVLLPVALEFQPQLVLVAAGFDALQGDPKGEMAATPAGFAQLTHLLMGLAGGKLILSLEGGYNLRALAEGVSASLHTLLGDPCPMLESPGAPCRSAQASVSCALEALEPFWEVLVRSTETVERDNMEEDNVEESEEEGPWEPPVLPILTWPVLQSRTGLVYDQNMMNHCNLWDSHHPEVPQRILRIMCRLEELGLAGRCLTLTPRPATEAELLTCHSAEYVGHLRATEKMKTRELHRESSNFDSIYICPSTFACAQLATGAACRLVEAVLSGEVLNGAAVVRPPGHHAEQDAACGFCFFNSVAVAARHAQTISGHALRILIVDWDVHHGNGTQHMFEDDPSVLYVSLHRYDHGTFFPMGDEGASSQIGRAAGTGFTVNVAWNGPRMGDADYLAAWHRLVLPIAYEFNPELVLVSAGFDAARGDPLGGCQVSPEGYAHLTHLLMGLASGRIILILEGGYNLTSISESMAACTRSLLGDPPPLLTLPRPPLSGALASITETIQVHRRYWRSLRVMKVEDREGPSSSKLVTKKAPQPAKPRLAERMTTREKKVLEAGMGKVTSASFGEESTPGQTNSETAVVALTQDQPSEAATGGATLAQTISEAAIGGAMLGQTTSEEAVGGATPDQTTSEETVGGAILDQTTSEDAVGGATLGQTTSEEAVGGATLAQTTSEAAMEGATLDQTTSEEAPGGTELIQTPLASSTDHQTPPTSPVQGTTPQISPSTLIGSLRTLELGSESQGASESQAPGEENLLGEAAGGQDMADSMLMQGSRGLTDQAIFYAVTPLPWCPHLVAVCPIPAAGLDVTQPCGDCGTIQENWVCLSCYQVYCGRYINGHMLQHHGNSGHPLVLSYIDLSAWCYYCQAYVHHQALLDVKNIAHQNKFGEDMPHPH
How it was run: (§2)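 It was then diluted 100-fold in buffer or in inhibitor at the original concentration. Finals were 220 pg/μL enzyme, 93 μM ZMAL and 20 ng/μL trypsin. AMC release was read every 0.5 min for 60 min at 37 °C; triplicates.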

[2] = target: T1, Protein deacetylase HDAC6 (Homo sapiens); assay: (§3) Binding affinity to N-terminal GST tagged human recombinant HDAC6 (1 to 1215 residues) expressed in Sf9 insect cells using Z-Lys(Ac)-AMC as fluorogenic substrate assessed as induced-fit mechanism by measuring hyperbolic relationship between Kobs and inhibitor concentration measured every 0.5 mins for 45 mins
How it was run: (§4)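 Finals were 220 pg/μL enzyme, 93.0 μM ZMAL (5× KM; KM 19.27 μM) and 20 ng/μL trypsin. AMC read continuously (ex 360/em 460) at 37 °C. Curves fitted for kobs, then kobs vs [I] fitted; triplicates.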

[3] = target: T1, Protein deacetylase HDAC6 (Homo sapiens); assay: as §3, with “single step slow binding” for “induced-fit”, “linear” for “hyperbolic”; how it was run: as §4
[4] = target: T1, Protein deacetylase HDAC6 (Homo sapiens); assay: as §1, with “6.5” for “2.5”; how it was run: as §2

| Structure (SMILES) | inhibition [1] | Activity [2] | Activity [3] | inhibition [4] |
| --- | --- | --- | --- | --- |
| FC(F)c1nnc(-c2cnc(NCc3ccccc3)nc2)o1 | Active | Active | – | – |
| FC(F)(F)c1nnc(-c2cnc(NCc3ccccc3)nc2)o1 | – | – | Active | inactive |
